ChEMBL document CHEMBL1148686, “Synthesis and anticonvulsant activity of new N-1',N-3'-disubstituted-2'H,3H,5'H-spiro-(2-benzofuran-1,4'-imidazolidine)-2',3,5'-triones” (2006)
Active and inactive are the calls of the source. The calls are words filed in the database; no cut-off is given here.

Key:
Mus musculus [1] = assay: Protection against PTZ-induced convulsions in mouse at 300 mg/kg, ip after 0.5 hrs by scPTZ assay; format: functional, organism-based; set-up: dose 300 mg/kg
In short: (§1)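 Mice received test drug, positive control or vehicle (DMSO) intraperitoneally 30 min before a subcutaneous PTZ injection at 80 mg/kg. The end-point was clonic seizure lasting more than 5 s. Tested up to 300 mg/kg. Run in triplicate (n = 3). ED50 in mg/kg was found by non-linear regression, as mean with 95% confidence intervals.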

Mus musculus [2] = assay: Protection against electroshock-induced convulsions in mouse up to 300 mg/kg, ip after 0.5 hrs by MES assay; format: functional, organism-based; set-up: dose 300 mg/kg
In short: (§2)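 Mice were dosed intraperitoneally with test drug, positive control or vehicle (DMSO) 30 min before electroshock at 50 mA for 0.2 s. The end-point was the hind limb tonic extensor component. Doses up to 300 mg/kg. Done in triplicate (n = 3). ED50 in mg/kg was derived by non-linear regression and given as mean with 95% confidence intervals.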

Mus musculus [3] = assay: Protection against PTZ-induced convulsions in mouse up to 300 mg/kg, ip after 0.5 hrs by scPTZ assay; format: functional, organism-based; set-up: dose 300 mg/kg; in short: as §1
Mus musculus [4] = assay: Protection against PTZ-induced convulsions in ip dosed mouse after 0.5 hrs by scPTZ assay; format: functional; in short: as §1
Mus musculus [5] = assay: Protection against electroshock-induced convulsions in mouse at 300 mg/kg, ip after 0.5 hrs by MES assay; format: functional, organism-based; set-up: dose 300 mg/kg; in short: as §2
Mus musculus [6] = assay: Protection against electroshock-induced convulsions in ip dosed mouse after 0.5 hrs by MES assay; format: functional; in short: as §2

Row | Compound | Activity (Mus musculus [2]) | ED50 (Mus musculus [4]) [mg/kg] | ED50 (Mus musculus [6]) [mg/kg] | other results
1 | CC(C)N1C(=O)N(C(C)C)C2(OC(=O)c3ccccc32)C1=O (stereo not given) | inactive | – | – | Activity (Mus musculus [1]): Active
2 | O=C1OC2(C(=O)N(C3CCCCC3)C(=O)N2C2CCCCC2)c2ccccc21 (stereo not given) | inactive | – | – | Activity (Mus musculus [3]): inactive
3 | CCCCN1C(=O)N(CCCC)C2(OC(=O)c3ccccc32)C1=O (stereo not given) | – | > 100 | – | Activity (Mus musculus [5]): Active
4 | CCCN1C(=O)N(CCC)C2(OC(=O)c3ccccc32)C1=O (stereo not given) | – | 78.5 | > 100 | –
5 | CCN1C(=O)N(c2ccc([N+](=O)[O-])cc2)C(=O)C12OC(=O)c1ccccc12 (stereo not given) | inactive | 41.8 | – | –
6 | CN1C(=O)N(c2ccc(F)cc2)C(=O)C12OC(=O)c1ccccc12 (stereo not given) | – | 87.1 | > 100 | –
7 | CCN1C(=O)N(c2ccc(OC)cc2)C(=O)C12OC(=O)c1ccccc12 (stereo not given) | – | 82.5 | – | Activity (Mus musculus [5]): Active
8 | CCN1C(=O)N(c2ccc(F)cc2)C(=O)C12OC(=O)c1ccccc12 (stereo not given) | – | 85.8 | > 100 | –
9 | CN1C(=S)N(c2ccccc2)C(=O)C12OC(=O)c1ccccc12 (stereo not given) | inactive | – | – | Activity (Mus musculus [1]): Active
10 | CN1C(=O)N(c2ccccc2)C(=O)C12OC(=O)c1ccccc12 (stereo not given) | – | 96.8 | – | Activity (Mus musculus [5]): Active
11 | CCN1C(=O)N(C)C(=O)C12OC(=O)c1ccccc12 (stereo not given) | inactive | – | – | Activity (Mus musculus [1]): Active
12 | O=C1NC(=O)C(c2ccccc2)(c2ccccc2)N1 [PHENYTOIN] | – | – | 8.1 | Activity (Mus musculus [3]): inactive
13 | CCN1C(=O)N(c2ccccc2)C(=O)C12OC(=O)c1ccccc12 (stereo not given) | – | 54.8 | 81 | –
14 | CN1C(=O)N(c2ccc(C(F)(F)F)cc2)C(=O)C12OC(=O)c1ccccc12 (stereo not given) | – | > 100 | > 100 | –
15 | CCC1(c2ccccc2)C(=O)NC(=O)NC1=O [PHENOBARBITAL] | inactive | 20 | – | –
